Laboratory results published in ChEMBL document CHEMBL1123794, “Synthesis, conformation, and dopaminergic activity of 5,6-ethano-bridged derivatives of selective dopaminergic 3-benzazepines” (J Med Chem, 1987).

Legend:
[1] = molecular target: D(2) dopamine receptor (Bos taurus) (UniProt P20288); assay: Inhibitory activity against Dopamine receptor D2 by displacement of [3H]spiroperidol from bovine pituitary at 10 uM
[2] = molecular target: D(1A) dopamine receptor (Rattus norvegicus) (UniProt P18901); assay: Inhibitory activity against Dopamine receptor D1 by displacement of [3H]fenoldopam from homogenated rat striatum
[3] = Tested for dopamine-sensitive adenylate cyclase stimulation expressed as %DA stimulation at 10 uM; format: functional
[4] = Tested for dopamine-sensitive adenylate cyclase stimulation expressed as ED50; format: functional
How it was run: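 EC50 is the concentration giving 50% of the maximal adenylate cyclase stimulation attainable with that same compound.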

[5] = Tested for dopamine-sensitive adenylate cyclase stimulation; format: functional

Chain of D(1A) dopamine receptor (Rattus norvegicus) (P18901 whole entry): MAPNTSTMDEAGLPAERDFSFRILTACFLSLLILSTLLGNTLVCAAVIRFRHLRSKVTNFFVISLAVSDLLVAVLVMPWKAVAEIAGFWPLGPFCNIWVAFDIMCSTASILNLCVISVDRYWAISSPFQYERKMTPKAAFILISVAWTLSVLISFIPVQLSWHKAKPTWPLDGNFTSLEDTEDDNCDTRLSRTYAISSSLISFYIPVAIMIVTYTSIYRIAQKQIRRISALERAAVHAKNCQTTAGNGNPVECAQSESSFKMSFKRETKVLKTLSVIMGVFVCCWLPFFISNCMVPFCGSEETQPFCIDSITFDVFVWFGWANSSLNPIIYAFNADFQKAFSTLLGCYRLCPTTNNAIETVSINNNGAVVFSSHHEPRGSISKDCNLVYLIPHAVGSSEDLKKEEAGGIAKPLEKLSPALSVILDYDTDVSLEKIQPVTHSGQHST
Chain of D(2) dopamine receptor (Bos taurus) (P20288 whole entry): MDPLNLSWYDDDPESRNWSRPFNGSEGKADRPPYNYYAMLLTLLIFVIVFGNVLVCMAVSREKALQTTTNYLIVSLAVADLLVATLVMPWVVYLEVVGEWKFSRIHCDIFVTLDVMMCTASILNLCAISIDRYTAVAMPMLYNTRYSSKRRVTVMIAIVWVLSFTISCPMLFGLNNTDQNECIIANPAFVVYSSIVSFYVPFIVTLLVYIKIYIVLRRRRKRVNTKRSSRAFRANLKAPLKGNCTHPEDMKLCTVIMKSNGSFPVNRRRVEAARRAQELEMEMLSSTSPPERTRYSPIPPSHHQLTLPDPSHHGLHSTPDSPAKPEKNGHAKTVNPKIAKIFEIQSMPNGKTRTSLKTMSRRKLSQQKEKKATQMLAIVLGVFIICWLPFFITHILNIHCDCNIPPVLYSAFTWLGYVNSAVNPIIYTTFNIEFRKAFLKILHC

| inhibition [1] [%] | K bind [2] [µM] | DA stim [3] [%] | ED50 [4] [nM] | Control [5] [%] | SMILES |
| --- | --- | --- | --- | --- | --- |
| 14 | 0.024 | 62 | 430 |  | Oc1cc2c3c(c1O)CC[C@@H]3CNC[C@@H]2c1ccccc1 |
| 0 | 1.22 | 15 |  | 20 | Oc1cc2c3c(c1O)CC[C@H]3CNC[C@@H]2c1ccccc1 |
|  | 0.0051 | 66 | 63 |  | Oc1cc2c(cc1O)[C@@H](c1ccccc1)CNCC2 |
|  |  |  | 3500 |  | NCCc1ccc(O)c(O)c1 |
